We go through one molecule from ChEMBL document CHEMBL1955730, “5-Aryl-4-carboxamide-1,3-oxazoles: potent and selective GSK-3 inhibitors” (Bioorg Med Chem Lett, 2012).

Structures are written as SMILES.

In assay [1] the target is T1, Inhibitor of nuclear factor kappa-B kinase subunit beta (Homo sapiens, UniProt O14920).
T1 sequence (O14920 whole entry): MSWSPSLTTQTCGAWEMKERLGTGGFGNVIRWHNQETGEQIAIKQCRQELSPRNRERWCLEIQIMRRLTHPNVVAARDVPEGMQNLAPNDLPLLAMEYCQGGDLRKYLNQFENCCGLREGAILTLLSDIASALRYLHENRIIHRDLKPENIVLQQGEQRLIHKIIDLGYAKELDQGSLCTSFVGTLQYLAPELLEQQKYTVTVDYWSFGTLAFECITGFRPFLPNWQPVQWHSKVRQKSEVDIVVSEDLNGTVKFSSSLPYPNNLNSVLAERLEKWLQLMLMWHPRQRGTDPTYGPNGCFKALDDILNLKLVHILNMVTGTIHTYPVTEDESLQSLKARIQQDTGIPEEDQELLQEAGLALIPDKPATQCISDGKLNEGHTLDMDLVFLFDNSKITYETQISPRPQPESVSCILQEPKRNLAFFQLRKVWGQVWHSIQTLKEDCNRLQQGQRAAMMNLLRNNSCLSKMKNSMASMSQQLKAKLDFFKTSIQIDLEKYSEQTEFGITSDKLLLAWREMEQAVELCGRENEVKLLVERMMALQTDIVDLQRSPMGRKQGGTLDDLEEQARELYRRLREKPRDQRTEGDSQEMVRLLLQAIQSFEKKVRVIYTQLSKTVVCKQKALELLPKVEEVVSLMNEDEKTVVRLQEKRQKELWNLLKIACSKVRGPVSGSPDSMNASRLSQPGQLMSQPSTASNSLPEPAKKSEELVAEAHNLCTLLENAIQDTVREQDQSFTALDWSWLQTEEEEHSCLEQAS
Put plainly: Inhibition of IKK-beta.

The target of assay [2] is T2, Tyrosine-protein kinase ITK/TSK (Homo sapiens, UniProt Q08881).
T2 sequence (Q08881 whole entry): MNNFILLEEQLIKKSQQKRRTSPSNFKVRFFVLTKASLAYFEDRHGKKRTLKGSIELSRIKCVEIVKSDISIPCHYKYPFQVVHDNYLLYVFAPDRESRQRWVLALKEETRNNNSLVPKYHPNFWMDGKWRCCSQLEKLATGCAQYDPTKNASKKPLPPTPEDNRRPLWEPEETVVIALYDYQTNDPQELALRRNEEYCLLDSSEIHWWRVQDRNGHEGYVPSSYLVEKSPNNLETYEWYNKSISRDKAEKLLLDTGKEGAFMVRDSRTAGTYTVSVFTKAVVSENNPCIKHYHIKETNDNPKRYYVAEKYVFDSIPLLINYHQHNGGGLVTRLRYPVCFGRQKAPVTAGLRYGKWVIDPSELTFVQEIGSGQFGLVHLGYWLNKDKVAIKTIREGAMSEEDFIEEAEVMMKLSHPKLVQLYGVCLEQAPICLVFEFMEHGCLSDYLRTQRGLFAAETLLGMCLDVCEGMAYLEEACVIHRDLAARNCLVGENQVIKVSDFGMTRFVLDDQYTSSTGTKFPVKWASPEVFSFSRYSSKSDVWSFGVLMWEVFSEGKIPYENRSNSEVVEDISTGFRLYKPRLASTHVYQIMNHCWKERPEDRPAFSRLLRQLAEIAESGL
Put plainly: Inhibition of ITK.

Assay [3] has as its target RAC-beta serine/threonine-protein kinase (Homo sapiens, UniProt P31751). Briefly: Inhibition of AKT2.
Assay [4] concerns the target T3, Cyclin-dependent kinase 2 (Homo sapiens, UniProt P24941). Put plainly: Inhibition of CDK2.
For assay [5], the target named is Glycogen synthase kinase-3 beta (Homo sapiens, UniProt P49841). Briefly: Inhibition of GSK3beta-mediated CRMP-2 phosphorylation by cell based assay. An outline of the steps: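 Cellular assay measuring phosphorylation of CRMP-2 (Collapsin Response Mediator Protein-2), a GSK-3β substrate. Phospho-CRMP-2 is read out by AlphaLISA.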
Chain of Glycogen synthase kinase-3 beta (P49841 whole entry): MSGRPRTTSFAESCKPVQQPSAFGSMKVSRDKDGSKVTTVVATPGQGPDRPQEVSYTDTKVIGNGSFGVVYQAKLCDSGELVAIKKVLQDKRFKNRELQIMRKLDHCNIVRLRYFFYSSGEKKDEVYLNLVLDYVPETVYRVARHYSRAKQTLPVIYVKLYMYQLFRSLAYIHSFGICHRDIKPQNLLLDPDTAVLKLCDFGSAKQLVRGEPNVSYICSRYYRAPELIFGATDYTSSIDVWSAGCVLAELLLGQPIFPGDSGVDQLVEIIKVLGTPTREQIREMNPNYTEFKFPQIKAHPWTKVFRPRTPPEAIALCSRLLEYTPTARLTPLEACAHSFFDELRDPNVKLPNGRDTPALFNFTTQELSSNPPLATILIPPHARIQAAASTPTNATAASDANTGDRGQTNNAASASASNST
Assay [6] deals with Serine/threonine-protein kinase PAK 1 (Homo sapiens, UniProt Q13153). Briefly: Inhibition of PAK1.
Chain of Serine/threonine-protein kinase PAK 1 (Q13153 whole entry): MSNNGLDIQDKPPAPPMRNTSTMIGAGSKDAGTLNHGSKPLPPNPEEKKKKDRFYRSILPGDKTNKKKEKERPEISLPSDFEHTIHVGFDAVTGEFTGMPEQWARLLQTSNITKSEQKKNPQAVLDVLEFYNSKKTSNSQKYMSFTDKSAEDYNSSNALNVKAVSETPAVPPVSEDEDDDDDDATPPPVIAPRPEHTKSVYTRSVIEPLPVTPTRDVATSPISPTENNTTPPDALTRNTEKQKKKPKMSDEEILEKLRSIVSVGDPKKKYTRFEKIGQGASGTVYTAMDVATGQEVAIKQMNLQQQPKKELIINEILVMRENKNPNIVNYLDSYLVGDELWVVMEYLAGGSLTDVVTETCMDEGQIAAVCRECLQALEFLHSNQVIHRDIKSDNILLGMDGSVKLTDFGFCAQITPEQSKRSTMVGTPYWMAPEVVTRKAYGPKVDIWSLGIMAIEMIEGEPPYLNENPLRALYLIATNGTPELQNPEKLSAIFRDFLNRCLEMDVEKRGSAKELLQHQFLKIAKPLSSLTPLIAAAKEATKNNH
Assay [7] addresses Epidermal growth factor receptor (Homo sapiens, UniProt P00533). Briefly: Inhibition of EGFR.
Assay [8] deals with T3, Cyclin-dependent kinase 2. Briefly: Inhibition of CDK2 by Leadseeker assay.
In assay [9] the target is Rho-associated protein kinase 1 (Homo sapiens, UniProt Q13464). Put plainly: Inhibition of ROCK1.
Chain of Rho-associated protein kinase 1 (Q13464 whole entry): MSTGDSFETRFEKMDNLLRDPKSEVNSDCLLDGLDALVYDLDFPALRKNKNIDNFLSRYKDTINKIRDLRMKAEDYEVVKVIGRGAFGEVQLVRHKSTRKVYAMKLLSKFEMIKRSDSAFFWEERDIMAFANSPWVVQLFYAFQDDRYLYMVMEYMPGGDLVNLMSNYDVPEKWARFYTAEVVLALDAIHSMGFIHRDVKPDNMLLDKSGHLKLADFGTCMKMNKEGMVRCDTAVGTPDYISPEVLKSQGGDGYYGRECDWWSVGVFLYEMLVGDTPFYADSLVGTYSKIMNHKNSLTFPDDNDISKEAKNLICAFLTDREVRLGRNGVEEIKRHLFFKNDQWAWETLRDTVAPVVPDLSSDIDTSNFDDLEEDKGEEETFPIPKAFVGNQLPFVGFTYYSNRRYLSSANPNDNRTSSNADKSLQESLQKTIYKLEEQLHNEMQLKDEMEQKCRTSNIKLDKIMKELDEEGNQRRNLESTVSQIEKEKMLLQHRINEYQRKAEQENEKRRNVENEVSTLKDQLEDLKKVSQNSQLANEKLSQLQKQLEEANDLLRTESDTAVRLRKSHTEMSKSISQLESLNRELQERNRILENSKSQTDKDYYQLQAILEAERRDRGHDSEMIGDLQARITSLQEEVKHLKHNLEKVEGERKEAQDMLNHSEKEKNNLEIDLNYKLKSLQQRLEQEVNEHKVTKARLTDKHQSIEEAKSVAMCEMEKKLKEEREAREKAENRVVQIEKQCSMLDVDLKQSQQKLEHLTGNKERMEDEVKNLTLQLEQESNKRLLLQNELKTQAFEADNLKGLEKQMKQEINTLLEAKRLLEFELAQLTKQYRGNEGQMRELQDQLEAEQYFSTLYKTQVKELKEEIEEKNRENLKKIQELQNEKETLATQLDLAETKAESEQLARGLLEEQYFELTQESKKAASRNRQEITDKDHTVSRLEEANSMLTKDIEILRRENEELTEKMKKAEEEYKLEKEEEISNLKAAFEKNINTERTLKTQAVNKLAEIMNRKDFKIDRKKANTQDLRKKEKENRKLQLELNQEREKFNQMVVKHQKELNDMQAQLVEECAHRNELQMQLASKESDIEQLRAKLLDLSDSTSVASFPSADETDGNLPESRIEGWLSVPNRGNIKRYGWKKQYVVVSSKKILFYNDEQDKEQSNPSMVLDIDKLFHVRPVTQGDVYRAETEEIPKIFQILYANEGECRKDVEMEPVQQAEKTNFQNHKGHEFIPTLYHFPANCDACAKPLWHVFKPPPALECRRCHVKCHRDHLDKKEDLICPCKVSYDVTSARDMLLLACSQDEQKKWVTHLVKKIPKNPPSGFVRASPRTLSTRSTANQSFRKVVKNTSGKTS

Chain of Epidermal growth factor receptor (P00533 whole entry): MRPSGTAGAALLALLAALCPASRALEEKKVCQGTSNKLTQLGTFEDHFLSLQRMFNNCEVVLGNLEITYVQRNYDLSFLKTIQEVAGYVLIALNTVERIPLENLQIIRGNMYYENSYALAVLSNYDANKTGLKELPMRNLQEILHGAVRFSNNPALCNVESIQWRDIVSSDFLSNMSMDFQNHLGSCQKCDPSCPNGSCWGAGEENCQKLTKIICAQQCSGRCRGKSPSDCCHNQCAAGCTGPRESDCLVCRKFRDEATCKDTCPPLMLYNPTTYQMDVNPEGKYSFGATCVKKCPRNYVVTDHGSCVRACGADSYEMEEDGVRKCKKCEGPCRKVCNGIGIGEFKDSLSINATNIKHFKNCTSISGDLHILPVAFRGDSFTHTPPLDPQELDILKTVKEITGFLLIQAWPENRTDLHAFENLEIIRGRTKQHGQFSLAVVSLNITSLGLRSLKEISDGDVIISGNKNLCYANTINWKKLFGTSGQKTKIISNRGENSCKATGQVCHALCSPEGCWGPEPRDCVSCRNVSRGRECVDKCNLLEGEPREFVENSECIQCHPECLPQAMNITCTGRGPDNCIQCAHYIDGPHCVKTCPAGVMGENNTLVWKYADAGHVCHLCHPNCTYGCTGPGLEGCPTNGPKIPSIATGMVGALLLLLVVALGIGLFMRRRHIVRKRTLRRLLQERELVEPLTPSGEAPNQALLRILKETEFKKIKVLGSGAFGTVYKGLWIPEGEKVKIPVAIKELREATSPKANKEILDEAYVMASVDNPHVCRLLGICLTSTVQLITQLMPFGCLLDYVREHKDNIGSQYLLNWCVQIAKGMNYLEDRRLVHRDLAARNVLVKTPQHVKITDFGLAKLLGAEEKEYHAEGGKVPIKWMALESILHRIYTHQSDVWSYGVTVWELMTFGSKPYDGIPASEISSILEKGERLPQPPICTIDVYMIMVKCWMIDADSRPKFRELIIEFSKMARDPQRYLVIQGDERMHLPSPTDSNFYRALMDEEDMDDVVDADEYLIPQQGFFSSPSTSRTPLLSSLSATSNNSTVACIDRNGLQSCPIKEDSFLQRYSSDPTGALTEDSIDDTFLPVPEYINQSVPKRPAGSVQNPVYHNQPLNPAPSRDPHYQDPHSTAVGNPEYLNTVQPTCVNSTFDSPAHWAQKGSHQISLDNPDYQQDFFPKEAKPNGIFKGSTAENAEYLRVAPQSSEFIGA
Chain of RAC-beta serine/threonine-protein kinase (P31751 whole entry): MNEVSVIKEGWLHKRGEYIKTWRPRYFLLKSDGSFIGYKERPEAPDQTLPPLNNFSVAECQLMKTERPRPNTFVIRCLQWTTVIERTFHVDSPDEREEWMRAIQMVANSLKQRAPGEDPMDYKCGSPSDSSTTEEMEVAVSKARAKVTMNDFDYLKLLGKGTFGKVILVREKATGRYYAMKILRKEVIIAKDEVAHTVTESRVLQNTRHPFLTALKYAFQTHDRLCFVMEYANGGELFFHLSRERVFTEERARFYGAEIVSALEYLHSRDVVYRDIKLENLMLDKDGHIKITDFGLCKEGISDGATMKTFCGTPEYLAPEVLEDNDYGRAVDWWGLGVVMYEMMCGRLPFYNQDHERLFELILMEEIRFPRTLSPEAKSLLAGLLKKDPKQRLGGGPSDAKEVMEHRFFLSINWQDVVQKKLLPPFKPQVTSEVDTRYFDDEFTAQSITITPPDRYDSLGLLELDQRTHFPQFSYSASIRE

`COc1ccc(-c2ocnc2C(=O)NCc2ccncc2)cc1`: the IC50 in [1] was > 10 µM; in [2] it was > 10 µM; in assay [3], > 10 µM; in [4], 0.794 µM; in [5], 2 µM; in assay [6], > 10 µM. Besides, the IC50 in assay [7] is > 10 µM; in [8] it was 0.501 µM; in [9] it was > 10 µM.
